Results as given in ChEMBL document CHEMBL1146104, “Synthesis and transdermal penetration-enhancing activity of carbonic and carbamic acid esters--comparison with transkarbam 12” (Bioorg Med Chem Lett, 2006).

What was measured:
Assay type in all cases: ADME, organism-based
Conditions in all cases: pig
Sus scrofa [1] = species on record: Sus scrofa; assay: Enhancement of theophylline transdermal penetration through porcine ear skin using Franz diffusion cell in water medium relative to control
Outline: (§1)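 Theophylline permeation from donor samples with and without enhancer (control lacks enhancer); acceptor-phase theophylline quantified by HPLC. Cumulative amounts (μg/cm2) plotted against time to derive flux (μg/cm2/h). Value is the enhancement ratio: flux with enhancer divided by flux of control. Significance p < 0.05 versus control.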

Sus scrofa [2] = species on record: Sus scrofa; assay: Enhancement of theophylline transdermal penetration through porcine ear skin using Franz diffusion cell in isopropylmyristate medium relative to control; outline: as §1
Sus scrofa [3] = species on record: Sus scrofa; assay: Enhancement of theophylline transdermal penetration through porcine ear skin using Franz diffusion cell in propylene glycol/water medium relative to control; outline: as §1

Row | Structure (SMILES) | Ratio (Sus scrofa [1]) | Ratio (Sus scrofa [2]) | Ratio (Sus scrofa [3])
1 | CCCCCCCCCCCCOC(=O)CCCCCCOC(=O)NCCCCCC(=O)OCCCCCCCCCCCC | 1.22 | 1.07 | 1.02
2 | CCCCCCCCCCCCOC(=O)CCCCCOC(=O)OCCCCCCCCCCCC | 2.49 | 1.29 | 1.13
3 | CCCCCCCCCCNC(=O)CCCCCOC(=O)OCC | 3.37 | 1.75 | 1.36
4 | CCCCCCCCCCCCNC(=O)CCCCCOC(=O)OCCCCCC(=O)NCCCCCCCCCCCC | 0.91 | 1.23 | 3.29
5 | CCCCCCCCCCCCOC(=O)CCCCCN.CCCCCCCCCCCCOC(=O)CCCCCNC(=O)O [TRANSKARBAM 12] | 1.9 | 6.56 | 22.8
6 | CCCCCCCCCCCCNC(=O)CCC(C)OC(=O)OCC (configuration not stated) | 1.48 | 1.77 | 1.45
7 | CCCCCCCCCCCCOC(=O)CCCCCNC(=O)OCC | 1.83 | 1.01 | 1.52
8 | CCCCCCCCCCCCOC(=O)CCCCCOC(=O)OCC | 2.4 | 1.07 | 2.13
9 | CCCCCCCCCCCCNC(=O)CCC(C)OC(=O)OCCCCCCCCCCCC (configuration not stated) | 1.7 | 1.15 | 1.11
10 | CCCCCCCCCCCCOC(=O)CCCCCNC(=O)OCCCCCCCCCCCC | 0.77 | 0.57 | 0.47
11 | CCCCCCCCCCCCOC(=O)CCCCCNC(=O)OCCCCCC(=O)OCCCCCCCCCCCC | 2.27 | 1.29 | 2.63
12 | CCCCCCCCCCCCOC(=O)OCCCCCC(=O)NCCCCCCCCCC | 1.13 | 1.48 | 2.66
13 | CCCCCCCCCCCCOC(=O)CCCCCOC(=O)OCCCCCC(=O)OCCCCCCCCCCCC | 1.76 | 1.39 | 3.7
14 | CCCCCCCCCCCCOC(=O)CCCCCCOC(=O)OCCCCCC(=O)OCCCCCCCCCCCC | 0.8 | 1.49 | 1.24
